Laboratory results published in ChEMBL document CHEMBL1124347, “Enantioselectivity of muscarinic antagonists. Isomeric 2-cyclohexyl-2-phenyl-5-[(dimethylamino)methyl]-1,3-oxathiolane 3-oxide methiodides” (J Med Chem, 1989).

What was measured:
[1] = target: Muscarinic acetylcholine receptor; experiment: Dissociation constant estimated by Schild analysis for antimuscarinic activity in guinea pig bladder; assay type: protein assay, Cavia porcellus
Method in brief: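 Longitudinal bladder strip (2 mm wide, urethra to apex) in PSS at 37 °C, with isometric recording. Tissue was equilibrated 30 min, and carbachol control curves were run as for ileum. Dose ratios (carbachol ED50 after/before antagonist) were taken at 3–4 antagonist concentrations, each tested 4–8 times. pA2 came from Schild plots with slope fixed at −1.0.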

[2] = target: Muscarinic acetylcholine receptor; experiment: Dissociation constant estimated by Schild analysis for antimuscarinic activity in guinea pig heart; assay type: protein assay, Cavia porcellus
Method in brief: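 Guinea pig heart preparation with carbachol as agonist and water as solvent for drugs. Dose ratios (carbachol ED50 with/without antagonist) were measured at 3–4 antagonist concentrations, 4–8 replicates each. Parallel untreated tissues monitored sensitivity drift. pA2 was estimated by Schild analysis with slope constrained to −1.0; means ± SE.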

[3] = target: Muscarinic acetylcholine receptor; experiment: Dissociation constant estimated by Schild analysis for antimuscarinic activity for guinea pig ileum; assay type: tissue-based, Cavia porcellus
Method in brief: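 Terminal ileum segments (2 cm, taken about 5 cm from the ileocecal junction) in PSS at 37 °C, with isotonic recording. After 30 min equilibration, carbachol dose–response curves were run at 30-min intervals; the second served as control. Antagonist was applied for 30 min, then the carbachol curve repeated. Dose ratios were taken at 3–4 concentrations, n=4–8 each. pA2 came from Schild analysis, slope constrained to −1.0.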

Compound | pA2 [1] | pA2 [2] | pA2 [3]
C[N+](C)(C)C[C@@H]1C[S+]([O-])[C@@](c2ccccc2)(C2CCCCC2)O1.[I-] (single isomer, unassigned; (-)-8) | 6.07 | 6.01 | 6.17
C[N+](C)(C)C[C@@H]1C[S@+]([O-])[C@](c2ccccc2)(C2CCCCC2)O1.[I-] (stereo in doubt; (+\-)-4) | 6.96 | 6.53 | 6.91
C[N+](C)(C)C[C@@H]1C[S@@+]([O-])[C@](c2ccccc2)(C2CCCCC2)O1.[I-] (stereo in doubt; (-)-3) | 5.88 | 6.24 | 5.75
C[N+](C)(C)C[C@@H]1C[S@@+]([O-])[C@](c2ccccc2)(C2CCCCC2)O1.[I-] (racemic) | 5.89 | 5.96 | 6.05
C[N+](C)(C)C[C@@H]1C[S+]([O-])[C@@](c2ccccc2)(C2CCCCC2)O1.[I-] (mixture of isomers; form 2) | 7.53 | 7.45 | 7.73
C[N+](C)(C)C[C@@H]1C[S@@+]([O-])[C@](c2ccccc2)(C2CCCCC2)O1.[I-] (stereo in doubt; (+)-3) | 5.94 | 5.54 | 6.07
C[N+](C)(C)C[C@@H]1C[S+]([O-])[C@@](c2ccccc2)(C2CCCCC2)O1.[I-] (mixture of isomers; form 1) | 5.83 | 5.93 | 5.93
C[N+](C)(C)C[C@@H]1C[S+]([O-])[C@@](c2ccccc2)(C2CCCCC2)O1.[I-] (single isomer, unassigned; (-)-7) | 5.49 | 5.37 | 5.52
C[N+](C)(C)C[C@@H]1C[S@+]([O-])[C@](c2ccccc2)(C2CCCCC2)O1.[I-] (stereo in doubt; (-)-4) | 5.52 | 5.48 | 5.55
C[N+](C)(C)C[C@@H]1C[S@+]([O-])[C@](c2ccccc2)(C2CCCCC2)O1.[I-] (stereo in doubt; (+)-4) | 7.19 | 6.8 | 7.19
C[N+](C)(C)C[C@@H]1C[S+]([O-])[C@@](c2ccccc2)(C2CCCCC2)O1.[I-] (single isomer, unassigned; (+)-8) | 5.56 | 5.44 | 5.96
C[N+](C)(C)C[C@@H]1C[S+]([O-])[C@@](c2ccccc2)(C2CCCCC2)O1.[I-] (single isomer, unassigned; (+)-7) | 7.73 | 7.69 | 7.84
